Data on 14 compounds can be found in ChEMBL document CHEMBL4152247, “Discovery of novel 2,4-diarylaminopyrimidine derivatives as potent and selective epidermal growth factor receptor (EGFR) inhibitors against L858R/T790M resistance mutation” (Eur J Med Chem, 2018).

Activity calls are given as the source filed them. The calls are words filed in the database; no cut-off is given here.

The IC50 is the concentration that gives 50% inhibition.

Data set [1] has as its target T1, Epidermal growth factor receptor (Homo sapiens, UniProt P00533). Briefly: Inhibition of recombinant human GST-tagged wild type EGFR expressed in baculovirus expression system using poly (Glu, Tyr) 4:1 as substrate after 1 hr by ELISA. (In general: An ELISA detects its analyte on a solid surface through an enzyme-linked reagent.)
Data set [2] has as its system NCI-H1975. Briefly: Antiproliferative activity against EGFR T790M/L858R double mutant expressing human NCI-H1975 cells after 72 hrs by SRB assay. Type of data set: functional, cell-based. The settings on record: NCI-H1975, 72 h. Summed up:
(§1)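 SRB assay: cells seeded at 5×10^3 per well for 24 h, then exposed to serial dilutions for 72 h. DMSO stocks were 10.0 mg/ml. Cells were fixed with 10% TCA at 4 °C for 1 h and stained 15 min with 4 mg/mL SRB in 1% acetic acid. Absorbance was read at 515 nm. Inhibition was taken as [1-(A515 treated/A515 control)]×100%. IC50 was obtained by the logit method, averaging at least three independent experiments.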

For data set [3], the species on record is Homo sapiens. The data set can be described thus: Selectivity ratio of IC50 for recombinant human GST-tagged wild type EGFR to IC50 for recombinant human GST-tagged EGFR T790M/L858R double mutant.
Data set [4] is filed under the species Homo sapiens. Briefly: Selectivity index, ratio of IC50 for wild type EGFR expressing human A431 cells to IC50 for EGFR T790M/L858R double mutant expressing human NCI-H1975 cells.
Data set [5] addresses Epidermal growth factor receptor (Homo sapiens, UniProt P00533, L858R/T790M). The data set can be described thus: Inhibition of recombinant human GST-tagged EGFR T790M/L858R double mutant expressed in baculovirus expression system using poly (Glu, Tyr) 4:1 as substrate after 1 hr by ELISA.
For another data set, the system named is A-431. Briefly: Antiproliferative activity against wild type EGFR expressing human A431 cells after 72 hrs by SRB assay. The class given is cell-based. Conditions: A-431, 72 h. The method, boiled down:
as §1
On the technique in general: Sulforhodamine B stains cellular protein and so reports cell mass.

Data set [6] relates to NCI-H1975. The data set can be described thus: Antitumor activity against EGFR T790M/L858R double mutant expressing human NCI-H1975 cells xenografted in BALB/c athymic nude mouse assessed as tumor growth inhibition at 10 mg/kg, po bid for 21 days. The class given is functional, organism-based. Summed up: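 5×10^6 NCI-H1975 cells injected subcutaneously into the right flank of athymic mice. At tumour volume 100-300 mm³, mice were randomised (n = 6 per group) to vehicle or drug. Drug given orally twice daily. Tumour size and body weight were measured on set days, with volume = length×width²/2. Results are group means with SEM.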
On the technique in general: In xenograft studies the graft and the host belong to different species.

Data set [7] concerns Mus musculus. The data set can be described thus: In vivo inhibition of EGFR T790M/L858R double mutant phosphorylation in tumor of BALB/c athymic nude mouse xenografted with human NCI-H1975 cells at 10 mg/kg, po bid for 21 days. The class given is functional, organism-based. Summed up: (§2)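 Western blot of NCI-H1975 xenograft tumors from mice given 10 mg/kg orally twice daily. Phospho-EGFR and phospho-Akt were quantified against the vehicle control group. Significance was set at p < 0.05.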

Data set [8] has as its target T1, Epidermal growth factor receptor. Briefly: Inhibition of EGF-induced wild type EGFR phosphorylation in human A431 cells at 0.1 to 1000 nM preincubated for 2 hrs followed by EGF induction and measured after 10 mins by Western blot analysis. The class given is cell-based. Conditions: 1 µM. The method, boiled down:
(§3)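 Cells were treated with or without compound for 2 h, then stimulated with 50 ng/ml EGF for 10 min. They were lysed in SDS lysis buffer for Western blot. Blots were probed for p-EGFR, EGFR, p-ERK, ERK, p-AKT and AKT, with tubulin as reference.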

Data set [9] concerns Mus musculus. Briefly: Toxicity in BALB/c athymic nude mouse xenografted with EGFR T790M/L858R double mutant expressing human NCI-H1975 cells assessed as body weight loss at 10 to 20 mg/kg, po bid for 21 days. The class given is organism-based. The settings on record: in vivo, 504 h.
For data set [10], the system named is NCI-H1975. The data set can be described thus: Antitumor activity against EGFR T790M/L858R double mutant expressing human NCI-H1975 cells xenografted in po dosed BALB/c athymic nude mouse assessed as tumor growth inhibition administered as bid for 21 days. Type of data set: functional, organism-based.
Data set [11] deals with Mus musculus. Briefly: In vivo inhibition of wild type EGFR phosphorylation in tumor of BALB/c athymic nude mouse xenografted with human A431 cells assessed as decrease in Akt phosphorylation at 10 mg/kg, po bid for 21 days. Conditions: 504 h.
In data set [12] the test system is Mus musculus. Briefly: In vivo inhibition of EGFR T790M/L858R double mutant phosphorylation in tumor of BALB/c athymic nude mouse xenografted with human NCI-H1975 cells assessed as decrease in Akt phosphorylation at 10 mg/kg, po bid for 21 days. The class given is functional, organism-based. Summed up: as §2
Data set [13] concerns Mus musculus. The data set can be described thus: Toxicity in BALB/c athymic nude mouse xenografted with wild type EGFR expressing human A431 cells assessed as body weight loss at 10 to 20 mg/kg, po bid for 21 days. Conditions: in vivo, 504 h.
Data set [14] concerns Mus musculus. The data set can be described thus: In vivo inhibition of wild type EGFR phosphorylation in tumor of BALB/c athymic nude mouse xenografted with human A431 cells at 10 mg/kg, po bid for 21 days. The settings on record: 504 h.
The next data set deals with A431 (Homo sapiens). Briefly: Antitumor activity against wild type EGFR expressing human A431 cells xenografted in BALB/c athymic nude mouse assessed as tumor growth inhibition at 20 mg/kg, po bid for 21 days relative to vehicle-treated control. The settings on record: in vivo, 504 h.
In data set [15] the test system is Epidermal growth factor receptor (Homo sapiens), P00533 [L858R,T790M]. The data set can be described thus: Inhibition of EGF-induced EGFR T790M/L858R double mutant in human NCI-H1975 cells assessed as decrease in AKT phosphorylation preincubated for 2 hrs followed by EGF induction and measured after 10 mins by Western blot analysis. The class given is cell-based. The method, boiled down:
as §3

For data set [16] the test system is unchanged. The data set can be described thus: Inhibition of EGF-induced EGFR T790M/L858R double mutant in human NCI-H1975 cells assessed as decrease in ERK phosphorylation preincubated for 2 hrs followed by EGF induction and measured after 10 mins by Western blot analysis. The class given is cell-based. Summed up:
as §3

Data set [17] has the same test system. Briefly: Inhibition of EGF-induced EGFR T790M/L858R double mutant phosphorylation in human NCI-H1975 cells preincubated for 2 hrs followed by EGF induction and measured after 10 mins by Western blot analysis. The class given is cell-based. Summed up: as §3

T1 sequence (P00533 whole entry): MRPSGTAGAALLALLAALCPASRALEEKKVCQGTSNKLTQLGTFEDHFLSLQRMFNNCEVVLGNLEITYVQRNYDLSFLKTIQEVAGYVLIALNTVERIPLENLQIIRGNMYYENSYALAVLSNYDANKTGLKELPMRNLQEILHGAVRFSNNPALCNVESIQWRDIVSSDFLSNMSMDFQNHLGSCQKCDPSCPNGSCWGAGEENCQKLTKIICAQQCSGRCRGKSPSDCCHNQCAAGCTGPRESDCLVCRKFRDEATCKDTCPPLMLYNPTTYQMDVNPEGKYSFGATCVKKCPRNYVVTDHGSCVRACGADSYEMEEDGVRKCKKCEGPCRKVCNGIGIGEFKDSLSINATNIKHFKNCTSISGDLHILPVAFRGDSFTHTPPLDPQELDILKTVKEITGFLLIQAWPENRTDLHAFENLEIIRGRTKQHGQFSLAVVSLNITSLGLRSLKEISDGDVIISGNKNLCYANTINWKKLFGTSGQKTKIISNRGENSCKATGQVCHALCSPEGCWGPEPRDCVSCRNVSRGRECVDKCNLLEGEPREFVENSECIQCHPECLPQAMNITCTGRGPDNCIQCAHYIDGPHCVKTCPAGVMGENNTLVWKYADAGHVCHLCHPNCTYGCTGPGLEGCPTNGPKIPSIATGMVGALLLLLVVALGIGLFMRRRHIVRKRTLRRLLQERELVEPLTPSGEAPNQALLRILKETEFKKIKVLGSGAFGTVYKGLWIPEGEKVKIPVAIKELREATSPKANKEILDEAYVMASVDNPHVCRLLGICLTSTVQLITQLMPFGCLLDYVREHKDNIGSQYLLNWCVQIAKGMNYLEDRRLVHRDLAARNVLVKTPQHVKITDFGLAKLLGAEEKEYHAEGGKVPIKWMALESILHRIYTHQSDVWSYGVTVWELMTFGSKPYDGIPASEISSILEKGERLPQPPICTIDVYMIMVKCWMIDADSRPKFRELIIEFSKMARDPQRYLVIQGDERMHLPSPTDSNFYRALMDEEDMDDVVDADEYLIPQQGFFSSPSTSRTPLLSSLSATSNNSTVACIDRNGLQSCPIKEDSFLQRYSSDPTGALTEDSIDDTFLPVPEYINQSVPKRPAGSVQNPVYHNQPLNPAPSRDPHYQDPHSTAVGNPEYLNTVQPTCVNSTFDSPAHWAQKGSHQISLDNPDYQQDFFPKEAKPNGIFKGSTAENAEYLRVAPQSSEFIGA
Sequence of Epidermal growth factor receptor (Homo sapiens, UniProt P00533, L858R/T790M) (P00533 25-1210 T790M/L858R limits assumed): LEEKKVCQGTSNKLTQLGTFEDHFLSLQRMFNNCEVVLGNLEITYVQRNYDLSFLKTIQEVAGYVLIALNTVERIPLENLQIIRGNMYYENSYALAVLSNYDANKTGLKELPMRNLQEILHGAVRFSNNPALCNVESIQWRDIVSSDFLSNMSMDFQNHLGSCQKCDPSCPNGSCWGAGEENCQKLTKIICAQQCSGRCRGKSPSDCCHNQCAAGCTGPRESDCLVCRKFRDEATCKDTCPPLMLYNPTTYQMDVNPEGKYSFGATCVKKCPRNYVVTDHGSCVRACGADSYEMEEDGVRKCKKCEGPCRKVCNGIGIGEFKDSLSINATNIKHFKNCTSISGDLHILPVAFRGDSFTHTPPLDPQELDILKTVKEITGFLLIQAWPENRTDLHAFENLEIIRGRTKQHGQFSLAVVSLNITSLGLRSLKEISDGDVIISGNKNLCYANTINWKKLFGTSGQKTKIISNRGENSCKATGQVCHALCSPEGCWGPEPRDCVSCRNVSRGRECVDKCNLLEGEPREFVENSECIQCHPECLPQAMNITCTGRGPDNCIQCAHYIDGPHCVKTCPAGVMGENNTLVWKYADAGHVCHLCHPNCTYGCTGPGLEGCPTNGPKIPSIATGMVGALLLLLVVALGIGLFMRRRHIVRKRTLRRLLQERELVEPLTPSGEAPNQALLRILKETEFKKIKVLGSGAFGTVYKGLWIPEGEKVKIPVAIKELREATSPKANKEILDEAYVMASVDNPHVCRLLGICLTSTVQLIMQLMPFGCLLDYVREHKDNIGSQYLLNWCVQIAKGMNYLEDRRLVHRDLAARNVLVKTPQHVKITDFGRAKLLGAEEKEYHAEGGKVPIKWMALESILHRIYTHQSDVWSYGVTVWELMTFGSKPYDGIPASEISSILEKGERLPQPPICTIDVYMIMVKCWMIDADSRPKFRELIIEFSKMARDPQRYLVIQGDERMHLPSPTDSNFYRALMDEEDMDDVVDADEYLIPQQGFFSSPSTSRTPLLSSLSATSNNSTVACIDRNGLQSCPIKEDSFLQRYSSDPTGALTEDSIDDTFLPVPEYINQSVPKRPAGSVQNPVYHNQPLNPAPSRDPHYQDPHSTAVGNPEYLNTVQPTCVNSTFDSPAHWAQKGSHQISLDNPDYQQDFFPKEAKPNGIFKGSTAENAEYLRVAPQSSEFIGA
Sequence of Epidermal growth factor receptor (Homo sapiens), P00533 [L858R,T790M] (P00533 whole entry T790M/L858R, looked up): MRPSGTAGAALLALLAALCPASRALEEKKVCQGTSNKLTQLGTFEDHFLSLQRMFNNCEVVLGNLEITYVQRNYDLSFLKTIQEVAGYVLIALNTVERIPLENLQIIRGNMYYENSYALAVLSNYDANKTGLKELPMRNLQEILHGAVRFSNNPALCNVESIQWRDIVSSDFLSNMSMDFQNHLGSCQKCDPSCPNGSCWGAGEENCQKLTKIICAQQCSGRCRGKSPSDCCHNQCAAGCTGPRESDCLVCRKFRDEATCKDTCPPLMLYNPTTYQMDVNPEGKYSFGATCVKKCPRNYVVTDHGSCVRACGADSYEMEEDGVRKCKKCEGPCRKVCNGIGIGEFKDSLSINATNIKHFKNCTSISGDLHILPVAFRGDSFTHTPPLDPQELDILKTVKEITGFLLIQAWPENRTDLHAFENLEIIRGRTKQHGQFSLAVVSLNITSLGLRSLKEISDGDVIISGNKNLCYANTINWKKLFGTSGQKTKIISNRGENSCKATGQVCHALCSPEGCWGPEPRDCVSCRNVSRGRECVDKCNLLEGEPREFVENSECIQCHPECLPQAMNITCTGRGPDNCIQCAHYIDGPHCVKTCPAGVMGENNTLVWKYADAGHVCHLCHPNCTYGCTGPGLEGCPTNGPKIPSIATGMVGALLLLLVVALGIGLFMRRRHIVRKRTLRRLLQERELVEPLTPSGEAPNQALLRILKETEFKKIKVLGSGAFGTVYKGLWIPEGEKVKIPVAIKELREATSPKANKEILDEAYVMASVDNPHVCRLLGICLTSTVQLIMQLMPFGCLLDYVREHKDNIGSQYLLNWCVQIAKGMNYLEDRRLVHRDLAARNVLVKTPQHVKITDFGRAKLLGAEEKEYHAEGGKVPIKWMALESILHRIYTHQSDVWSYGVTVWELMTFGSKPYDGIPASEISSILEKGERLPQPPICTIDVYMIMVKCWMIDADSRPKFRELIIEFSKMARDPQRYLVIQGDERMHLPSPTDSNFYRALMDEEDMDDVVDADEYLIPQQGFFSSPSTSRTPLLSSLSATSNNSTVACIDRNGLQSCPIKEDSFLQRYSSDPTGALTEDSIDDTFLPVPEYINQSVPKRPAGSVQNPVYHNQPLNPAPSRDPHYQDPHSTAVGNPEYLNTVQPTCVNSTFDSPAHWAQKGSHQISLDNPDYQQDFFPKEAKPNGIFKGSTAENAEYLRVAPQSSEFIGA

`C=CC(=O)Nc1cc(Nc2nccc(Nc3ccccc3-c3ccn(C)n3)n2)c(OC)cc1OCCN(C)C`: the IC50 turned out to be 317 nM in data set [1], 85 nM in the data set with NCI-H1975 [2], 16.4 nM in [5] and 1580 nM with A-431. Moreover, the results for the Ratio IC50 in the data set listed under Homo sapiens [3] and in the data set listed under Homo sapiens [4] were 19 and 18, respectively.
Take `C=CC(=O)Nc1cc(Nc2nccc(Nc3ccccc3-c3ncn(C)n3)n2)c(OC)cc1N(C)CCN(C)C`: the IC50 in data set [1] stood at 660 nM; in the data set with NCI-H1975 [2] it was 74 nM; in data set [5], 7.7 nM; in the data set on A-431 it was 1500 nM. The values for the Ratio IC50 in the data set listed under Homo sapiens [3] and in the data set listed under Homo sapiens [4] were 86 and 20, respectively.
On to `C=CC(=O)Nc1cc(Nc2nccc(Nc3ccccc3-c3ccn(C)n3)n2)c(OC)cc1N1CCN(C)CC1`, for which the IC50 in data set [1] and in data set [5] was above 1000 nM in each case.
As to `C=CC(=O)Nc1cc(Nc2nccc(Nc3ccccc3-n3nccn3)n2)c(OC)cc1N1CCOCC1`, the figures for the IC50 in [1] and in [5] were above 1000 nM and 838 nM, respectively.
Consider `C=CC(=O)Nc1cc(Nc2nccc(Nc3ccccc3-n3cccn3)n2)c(OC)cc1N1CCN(C)CC1`, for which the IC50 in data set [1] was above 1000 nM; in data set [5], 143 nM.
Consider `C=CC(=O)Nc1cc(Nc2nccc(-c3cn(C)c4ccccc34)n2)c(OC)cc1N(C)CCN(C)C` [OSIMERTINIB], for which the TGI result with NCI-H1975 [6] is “Active”. In addition, the IC50 with NCI-H1975 [2] was found to be […]; in the data set on A-431 it was […].
As to `C=CC(=O)Nc1cc(Nc2nccc(Nc3ccccc3-n3nccn3)n2)c(OC)cc1N1CCN(C)CC1`, the IC50 in [1] is above 1000 nM; in data set [5], 175 nM.
As for `C=CC(=O)Nc1cc(Nc2nccc(Nc3ccccc3-n3nccn3)n2)c(OC)cc1N(C)CCN(C)C`, the IC50 in [1] amounted to 281 nM; in data set [5] it was 33.1 nM. Moreover, the Ratio IC50 in the data set listed under Homo sapiens [3] turned out to be 8.
Take `C=CC(=O)Nc1cc(Nc2nccc(Nc3ccccc3-n3cccn3)n2)c(OC)cc1N1CCOCC1`: the IC50 in data set [1] and in data set [5] was above 1000 nM each time.
Turning to `C=CC(=O)Nc1cc(Nc2nccc(Nc3ccccc3-c3ccn(C)n3)n2)c(OC)cc1N1CCOCC1`, the IC50 in [1] and in [5] was above 1000 nM in each case.
With `C=CC(=O)Nc1cc(Nc2nccc(Nc3ccccc3-c3ccn(C)n3)n2)c(OC)cc1N(C)CCN(C)C`, the inhibition entry in the data set on Mus musculus [7] and in the data set on Mus musculus [12] was “Active” throughout. Moreover, the “inhibition (INH)” value (in data set [8]; in the data set on Mus musculus [11]; in the data set on Mus musculus [14]) was “Not Active” throughout. For the same compound, the half-inhibitory concentration (IC50) in data set [1] was 350 nM; in the data set on NCI-H1975 [2], 59 nM; in [5], 4.1 nM; in the data set on A-431 it was 7370 nM. For the same compound, the Activity result in the data set on Mus musculus [9] and in the data set on Mus musculus [13] was “Non-Toxic” each time. Moreover, the TGI result is “Dose-dependent effect” in the data set with NCI-H1975 [10] and below 20% in the data set with A431 (Homo sapiens). In addition, the Ratio IC50 was 85 in the data set listed under Homo sapiens [3] and 124 in the data set listed under Homo sapiens [4]. Also, the inhibition entry in [15], in data set [16] and in [17] was “Dose-dependent effect” each time.
For `C=CC(=O)Nc1cc(Nc2nccc(Nc3ccccc3-n3nccn3)n2)c(OC)cc1N1CCC(N(C)C)CC1`, the IC50 in data set [1] was above 1000 nM; in the data set with NCI-H1975 [2], 70 nM; in data set [5] it was 202 nM; with A-431, 2760 nM. Also, in the data set filed under Homo sapiens [4], the Ratio IC50 came out at 39.
In the case of `C=CC(=O)Nc1cc(Nc2nccc(Nc3ccccc3-n3cccn3)n2)c(OC)cc1N(C)CCN(C)C`, the IC50 in data set [1] amounted to 648 nM; in the data set on NCI-H1975 [2], 68 nM; in data set [5], 4.1 nM; in the data set on A-431, 10100 nM. Further, the Ratio IC50 in the data set listed under Homo sapiens [3] was determined as 158; in the data set listed under Homo sapiens [4], 148.
Regarding `C=CC(=O)Nc1cc(Nc2nccc(Nc3ccccc3-c3ccn(C)n3)n2)c(OC)cc1N1CCC(N(C)C)CC1`, the half-maximal inhibitory concentration (IC50) is above 1000 nM in [1] and 38.5 nM in data set [5].
